Source: PubChem (Sanford-Burnham Center for Chemical Genomics)
Sampled rows, rich in hits. Any-hit rate of the full collection: about 1.9%.
EBI2 block: EBI2 (human) antagonism | P32249 | EBI2 beta-arrestin recruitment, luminescence, 7a,25-OHC stimulated | inhibition, % at 5 µM | 0.81% of 360,000 active; in the data active means inhibition above about 38%;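 further: enzyme fragment complementation signal reports receptor beta-arrestin coupling in cells; 0% = agonist plus DMSO wells and 100% = wells without agonist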
APJ ag: activates the human apelin receptor APJ; P35414; CHO-K1 APJ PathHunter beta-arrestin, luminescence; 0% DMSO wells, 100% apelin; activation, % at 20 µM; 0.11% of 330,000 active; AID 2520;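 active means activation more than six SD over the plate average, tested at 20 µM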;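 further: 0% = DMSO alone and 100% = apelin-13 at 10 nM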
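Material: engineered CHO-K1 APJ arrestin reporter cells; amount: 1000 CHO-K1 reporter cells seeded per well; incubation: compound stimulation 90 min at 25 °C, detection 60 min; signal: luminescent beta-gal fragment complementation, chemiluminescent substrate; read-out basis: APJ agonist activity; controls: DMSO-only wells as negative, 10 nM Apelin-13 as positive control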
CXCR6 block: CXCR6 (human) receptor inhibition. CHO-K1 PathHunter CXCR6 beta-arrestin, luminescence. inhibition, % at 20 µM. 0.36% of 360,000 active. AID 602244; in the data active means inhibition above about 34%, passing the limit was not always enough;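 further: antagonist mode with CXCL16 agonist at 10 nM final; 0% = 10 nM CXCL16 with DMSO and 100% = unstimulated wells without agonist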
H9c2 TAG inh: inhibitors of triacylglycerol accumulation; H9c2 cells, Nile Red lipid (TAG) fluorescence; cells loaded with 200 µM oleic acid; inhibition, % at 12.5 µM; 0.66% of 230,000 active;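 active means pattern-corrected inhibition of lipid staining of at least 50% with the nuclear-stain viability signal not falling by more than 50%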;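 further: 0% = DMSO wells and 100% = triacsin C control wells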
APJ antag: blocks the human apelin receptor APJ. CHO-K1 APJ beta-arrestin complementation, luminescence. inhibition, % at 20 µM. 0.32% of 330,000 active;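 active means inhibition above about 40% at 20 µM, limit read from the data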;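 further: cells challenged with 10 nM apelin-13 agonist together with compound; plate controls were apelin-13 plus DMSO wells for no effect and DMSO wells lacking apelin-13 for full effect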
CCR6 antag: blocks CCL20-driven beta-arrestin recruitment at human CCR6; P51684; CHO-K1 CCR6 PathHunter beta-arrestin, luminescence, CCL20-stimulated; inhibition, % at 20 µM; 0.49% of 340,000 active; AID 493098;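 active means compounds whose inhibition of the agonist-driven luminescence signal at 20 µM reaches about 50%, limit read from the data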;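 further: cells stimulated with CCL20 at 14 nM final; plate controls were DMSO with CCL20 for no effect and DMSO without agonist for full effect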
Target sequence (P51684 whole entry, looked up): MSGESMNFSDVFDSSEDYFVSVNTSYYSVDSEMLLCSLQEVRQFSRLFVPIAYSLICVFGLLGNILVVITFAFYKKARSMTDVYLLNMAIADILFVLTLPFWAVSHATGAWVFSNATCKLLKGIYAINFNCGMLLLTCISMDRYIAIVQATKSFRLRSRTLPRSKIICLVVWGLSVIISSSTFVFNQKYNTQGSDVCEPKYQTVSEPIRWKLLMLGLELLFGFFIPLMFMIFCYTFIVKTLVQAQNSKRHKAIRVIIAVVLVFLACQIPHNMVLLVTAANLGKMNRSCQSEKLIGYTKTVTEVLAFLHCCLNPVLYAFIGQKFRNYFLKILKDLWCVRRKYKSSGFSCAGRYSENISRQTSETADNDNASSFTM
* = called active by the depositor.

Screening CN(C)S(=O)(=O)c1ccc(C(=O)OCC(=O)N2CC3(C)CC2CC(C)(C)C3)cc1 (centres undefined) returned EBI2 block -1, APJ ag -1, CXCR6 block -8, H9c2 TAG inh -7, APJ antag 8 and CCR6 antag 8.
COc1cc(C(=O)NC2CCN(C)CC2)ccc1Nc1ncc2c(n1)N(C1CCCC1)CCC(=O)N2C(C)C was read as EBI2 block 17, CXCR6 block 8, H9c2 TAG inh 58* and CCR6 antag 29.
For CCOc1cc(CNC(C)(C)CO)cc(Br)c1OCc1ccc(Cl)cc1Cl the results were EBI2 block -21, APJ ag -7, CXCR6 block -6, APJ antag -20 and CCR6 antag 50*.
Screening COc1ccc(CNC(=O)Nc2nc(C(N)c3ccccc3)cs2)cc1 (centres undefined) returned EBI2 block 2, CXCR6 block 12 and H9c2 TAG inh -3.
O=C1/C(=C/c2ccc(O)cc2)SC(=S)N1Cc1cccnc1 was read as EBI2 block 31, APJ ag -8, CXCR6 block 20, APJ antag 47* and CCR6 antag 45.
Screening COc1ccc(/C=C/C(=O)NCCN=C2NS(=O)(=O)c3ccccc32)cc1 returned EBI2 block 6, APJ ag -3, CXCR6 block 1, H9c2 TAG inh 5, APJ antag -12 and CCR6 antag 6.
For COc1ccccc1N=Nc1ccc(O)c2ncccc12 the results were EBI2 block 2, APJ ag -2, CXCR6 block 33, APJ antag 4 and CCR6 antag 54*.
For O=C(C=Cc1ccccn1)c1ccccc1 the results were EBI2 block -12, CXCR6 block 21, H9c2 TAG inh 15 and CCR6 antag 39.
Screening CN(C)S(=O)(=O)c1cccc(NC(=O)CSc2cccc3cccnc23)c1 returned EBI2 block 29, APJ ag -6, CXCR6 block 51*, APJ antag 11 and CCR6 antag 71*.
For c1ccc2nc(NN=C3CCCCC3)ccc2c1 the results were EBI2 block 11, CXCR6 block 35*, H9c2 TAG inh 2 and CCR6 antag 78*.
For O=C(Nc1cc(S(=O)(=O)Nc2ccccc2Cl)ccc1O)c1sc2cc(Cl)ccc2c1Cl the results were EBI2 block 8, APJ ag -2, CXCR6 block 26, H9c2 TAG inh 4, APJ antag 13 and CCR6 antag 75*.
`Cc1ccc(CNC(=O)C2(S(=O)(=O)c3ccccc3)CC=CC2)cc1` gave EBI2 block -4, APJ ag 9, CXCR6 block -8, H9c2 TAG inh 0, APJ antag 19 and CCR6 antag 10.
Screening O=C(NCCOc1ccccc1Cl)c1cccc2c1C(=O)c1ccc(Cl)cc1S2(=O)=O returned EBI2 block -5, APJ ag 2, CXCR6 block -21, H9c2 TAG inh 6, APJ antag 6 and CCR6 antag -4.
Screening CC(=O)Nc1ccc(NC(=O)CN2C(=O)COc3ccc(S(=O)(=O)N4CCOCC4)cc32)cc1 returned EBI2 block -2, APJ ag -5, CXCR6 block -1, APJ antag 19 and CCR6 antag 7.
CN(C)S(=O)(=O)c1cccc(-c2nnc(-c3ccccc3)o2)c1 was read as EBI2 block 50*, APJ ag 1, CXCR6 block 5, APJ antag 17 and CCR6 antag 9.
`CCOc1cc(C(=O)CSc2nnc(CNc3ccc(Cl)cc3)o2)ccc1NC(=O)CC` gave EBI2 block 56*, APJ ag 2, CXCR6 block -8, APJ antag 4 and CCR6 antag 5.
For CC(C)(C)NC(=O)N1CCN(c2nc(-c3ccccc3)ns2)CC1 the results were EBI2 block 1, APJ ag -3, CXCR6 block -7, H9c2 TAG inh -21, APJ antag 7 and CCR6 antag 6.
Screening COc1cc(/C=C/C(=O)c2ccc(NS(=O)(=O)c3ccc(C)cc3)cc2)cc(OC)c1O returned EBI2 block 27, CXCR6 block 4, H9c2 TAG inh 5 and CCR6 antag 27.
Screening Cc1ccc(C(=O)NC(=S)Nc2cccc3c(C)cc(C)nc23)cc1 returned EBI2 block 34, APJ ag -1, CXCR6 block 20, APJ antag 1 and CCR6 antag 51*.
